Assay outcomes (PubChem)
Rows were chosen to be rich in hits. Some 2.7% of all compounds tested hit in one or more screens of this group.
CaV13 FRET inh: Primary screen for inhibitors of IQ motif and Ca2+-dependent inactivation inhibitor domain binding in CACNA1D, Förster resonance energy transfer in living cells, … | HEK cells, CFP/YFP FRET ICDI-IQ, plate reader, 10 min; percent FRET-ratio fall versus neutral wells | AID 743397 | inhibition, % at 12.3 µM | 0.098% of 340,000 active;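 active = mean replicate inhibition of at least 30% and at least 1% of replicates passing that level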;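 note: 0% = median of the neutral control wells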
SIRT5 inh: blocks human SIRT5 desuccinylation of peptide; Q9NXA8; Purified SirT5, succinyl-peptide AMC, trypsin-coupled fluorescence; inhibition, % at 15 µM; 1.1% of 330,000 active; in the data active = inhibition above about 15%
S100A4 inh HTS: S100A4-myosin IIA interaction inhibition; S100A4/TAMRA-MyoIIA peptide fluorescence polarization; 0.14% of 360,000 active; inhibition, % at 10.7 µM; P26447;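 active = mean inhibition of at least 70% across replicates, with every replicate also reaching that level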
Target sequence (P26447 whole entry, looked up): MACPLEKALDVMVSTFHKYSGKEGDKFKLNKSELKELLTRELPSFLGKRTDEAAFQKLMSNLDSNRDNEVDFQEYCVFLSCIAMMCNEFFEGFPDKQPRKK
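Test system: S100A4 monomer protein. Medium: HEPES buffer with Ca2+, pH 7.2. Reagent: fluorescent myosin IIA peptide, 5 nM. Compound dosing: single-point compound testing. Timing: 5 min between mix addition and reading. Benchmarks: DMSO neutral and TFP positive wells.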
DENV2 CPE rescue: inhibitors of DENV2 cytopathic effect; DENV2-infected cells, cytopathic effect rescue, plate reader; CPE inhibition, % at 9.99 µM; 1.7% of 350,000 active; AID 651640; in the data active = CPE inhibition above about 20%, passing the limit was not always enough; tested in BHK-21 cells;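 note: 0% = median of neutral control wells and 100% = median of positive control wells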
MLL AF4-AF9 inh: blocks AF4 peptide binding to human AF9. AlphaScreen, biotin-AF4 peptide binding to FLAG-AF9. inhibition, % at 10 µM. 0.47% of 350,000 active. AID 651704;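 active = every replicate reaching a set inhibition limit, whatever the replicate mean, cut at about 25% in these data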;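 note: 0% = plate neutral control median and 100% = total signal loss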
Target sequence (P42568 whole entry, looked up): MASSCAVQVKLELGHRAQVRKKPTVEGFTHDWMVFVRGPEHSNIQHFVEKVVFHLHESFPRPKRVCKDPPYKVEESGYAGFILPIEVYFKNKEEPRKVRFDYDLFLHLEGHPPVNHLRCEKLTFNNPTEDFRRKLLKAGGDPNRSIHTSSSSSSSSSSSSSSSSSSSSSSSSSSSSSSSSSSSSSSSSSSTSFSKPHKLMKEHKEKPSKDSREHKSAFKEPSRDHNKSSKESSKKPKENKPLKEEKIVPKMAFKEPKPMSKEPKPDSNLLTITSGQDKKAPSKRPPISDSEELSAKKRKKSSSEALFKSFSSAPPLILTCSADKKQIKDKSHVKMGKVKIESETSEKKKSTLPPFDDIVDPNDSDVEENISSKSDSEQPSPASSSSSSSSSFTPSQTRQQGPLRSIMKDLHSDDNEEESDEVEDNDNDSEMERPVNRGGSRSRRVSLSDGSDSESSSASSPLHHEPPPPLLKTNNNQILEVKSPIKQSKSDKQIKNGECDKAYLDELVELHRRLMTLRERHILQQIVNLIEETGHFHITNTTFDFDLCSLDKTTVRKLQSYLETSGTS
* = called active by the depositor; ? = inconclusive; . = no result given; + = active, no number.

SMILES	CaV13 FRET inh	SIRT5 inh	S100A4 inh HTS	DENV2 CPE rescue	MLL AF4-AF9 inh
O=C1c2ccccc2[C@@H]2C[C@@H](O)[C@H](Nc3cccc4ccccc34)CCN12	-6.7	-0.9	-3.5	26.0*	0.1
Cc1noc(C)c1S(=O)(=O)Nc1cccc2c1O[C@H](CN(C)S(=O)(=O)c1cn(C)cn1)[C@H](C)CN([C@H](C)CO)C2=O	.	1.8	-13.4	4.5	-2.4
COc1ccc(CN(C)C[C@@H]2OCCCC[C@@H](C)Oc3ccc(NS(=O)(=O)c4ccc(Cl)cc4)cc3C(=O)N([C@H](C)CO)C[C@@H]2C)cc1	.	5.2	-3.7	3.2	0.3
COc1ccccc1S(=O)(=O)N[C@@H]1CC[C@@H](CC(=O)N2CCN(C)CC2)O[C@@H]1CO	.	-2.5	-51.1	11.1	-1.3
C[C@H]1CCCCO[C@H](CN(C)Cc2ccccc2)[C@@H](C)CN([C@@H](C)CO)C(=O)c2cc(NS(=O)(=O)c3ccc(Cl)cc3)ccc2O1	.	2.5	-2.6	-9.5	7.4
COc1cccc(NC(=O)C2CC(=O)N(Cc3ccco3)C2)c1 (configuration not stated)	-1.7	0.4	-3.8	1.9	2.2
COc1ccc(C(C)NC(=O)c2ccc(Br)cc2)cc1OC (configuration not stated)	-4.5	.	0.9	-13.6	2.3
C[C@@H]1CN([C@H](C)CO)C(=O)c2cc(NS(=O)(=O)c3ccccc3)ccc2O[C@@H](C)CCCCO[C@H]1CN(C)Cc1ccc(C(F)(F)F)cc1	.	18.8*	-12.5	-8.0	4.6
C[C@@H]1CN([C@@H](C)CO)C(=O)c2cc(NS(=O)(=O)c3ccccc3)ccc2O[C@@H](C)CCCCO[C@@H]1CN(C)Cc1ccncc1	.	5.5	6.8	48.9*	-10.5
C[C@@H](NC(=O)C[C@H]1CC[C@H]2[C@@H](COC[C@@H](O)CN2Cc2ccc(C(F)(F)F)cc2)O1)c1ccccc1	.	16.7*	-4.0	-1.2	-3.1
COc1cc(COC(C)=O)ccc1OC(C)=O	.	0.5	-1.2	1.1	-11.5
C[C@H](CO)N1C[C@H](C)[C@H](CN(C)S(=O)(=O)c2ccccc2)Oc2ccc(NS(=O)(=O)c3ccc(F)cc3)cc2CC1=O	.	0.3	6.0	-8.0	-2.0
C#CCN1C=C(C(=O)OCC)C(C)NS1(=O)=O (configuration not stated)	-5.8	-0.5	-2.1	-4.3	-4.7
C[C@@H]1CN([C@H](C)CO)C(=O)c2cc(NC(=O)CCCN(C)C)ccc2O[C@@H](C)CCCCO[C@H]1CN(C)S(=O)(=O)c1cccs1	.	-3.3	-3.3	34.3*	1.1
CO[C@@H]1CN(C)C(=O)c2cc(NC(C)=O)ccc2OC[C@@H](C)N(C(=O)CC2CC2)C[C@H]1C	.	.	-9.4	27.1*	-0.8
Cc1ccccc1NS(=O)(=O)c1ccc(S(=O)(=O)N2CCCC2)cc1	-11.0	1.7	-3.5	22.4*	-2.6
O=S(=O)(N[C@@H]1CC[C@@H](CCn2cc(-c3ccccn3)nn2)O[C@H]1CO)c1cccc(Cl)c1	.	0.5	10.7	36.7*	0.6
Cc1ccc(S(=O)(=O)N[C@H]2CC[C@H](CCNC(=O)c3ccc4c(c3)OCO4)O[C@H]2CO)cc1	.	103.2*	1.2	1.0	-0.7
CO[C@@H]1CN(C)C(=O)c2cc(NC(C)=O)ccc2OC[C@H](C)N(C(=O)CC2CC2)C[C@H]1C	.	2.4	-3.0	15.8	-2.3
CC(=O)N1Cc2cc(C(=O)NCc3cc(F)cc(F)c3)nc(-c3cccc(C4=CCCC4)c3)c2[C@H]1CCO	.	15.0*	-2.8	-13.2	0.6
CCCNC(=O)Nc1ccc2c(c1)C(=O)N(C)C[C@H](OC)[C@H](C)CN(C(=O)C1CCC1)[C@H](C)CO2	.	-0.7	15.4	-1.3	2.6
O=C(Nc1ccc2c(c1)CCC2)c1ccccc1	-5.2	.	-1.5	44.9*	-5.8
CO[C@@H]1CN(C)C(=O)c2cc(NC(=O)c3cc(C)on3)ccc2OC[C@H](C)N(C(=O)C2CC2)C[C@H]1C	.	-2.1	0.3	21.4*	-2.4
COc1ccc(CC(=O)OCC(=O)c2c(N)n(C)c(=O)n(C)c2=O)cc1OC	-4.7	-1.2	-1.6	17.2	?
COc1ccccc1NC(=O)N1C[C@H]2[C@@H](c3ccccc31)[C@H](CO)N2C(C)=O	.	9.6	-6.5	20.5*	-0.2
SMILES	CaV13 FRET inh	SIRT5 inh	S100A4 inh HTS	DENV2 CPE rescue	MLL AF4-AF9 inh
Cc1cccc(NC(=S)N2CCCCCC2)c1C	-5.7	-1.1	-2.8	54.8*	-3.0
CCCNC(=O)N1C[C@@H](O)COC[C@@H]2O[C@H](CC(=O)N3CCC(Cc4ccccc4)CC3)CC[C@H]21	.	22.8*	-1.6	-0.3	-1.8
C[C@H](CO)N1C[C@H](C)[C@@H](CN(C)CC2CC2)Oc2ccc(NS(=O)(=O)c3cn(C)cn3)cc2C1=O	.	.	5.1	32.7*	-2.0
C[C@@H]1CCCCO[C@H](CN(C)C(=O)CCCN(C)C)[C@@H](C)CN([C@H](C)CO)C(=O)c2cc(NC(=O)CCC(F)(F)F)ccc2O1	.	-0.5	-4.0	.	-4.0
COCc1cc(N2CCN(C(=O)OC(C)(C)C)C[C@@H]2C)ccc1N1CC[C@@H](O)C1	-5.2	-0.6	-6.8	-2.6	.
CN(C)CC(=O)N1[C@@H]2c3ccc(-c4ccccc4)c(=O)n3C[C@H]1[C@H](CO)[C@H]2C(=O)N1CCN(C)CC1	.	-24.5	39.7	8.8	-7.5
COc1cc(C(CCN2CCOCC2)c2c(OC)cc(OC)c3c2OC(=O)CC3c2ccc(N(C)C)cc2)cc(OC)c1OC (configuration not stated)	-3.0	1.0	-2.8	-3.7	48.7*
CC1=Nc2cc(C(=O)NCC3CCCO3)ccc2Sc2ccc(Br)cc21 (configuration not stated)	-4.4	-3.3	9.6	1.6	4.9
CCN(CC)c1ccc(/C=N/n2nnnc2N)c(O)c1	-3.2	.	.	.	.
CC(=O)N(C)C[C@@H]1Oc2cc(-c3ccc(F)cc3)ccc2S(=O)(=O)N([C@@H](C)CO)C[C@@H]1C	.	-1.2	2.8	-2.9	-0.1
N#Cc1c(Cl)nsc1NN	-6.7	-3.4	2.8	-0.8	50.9*
NC(=O)N/N=C/c1sc(N2CCCCC2)nc1-c1cccs1	-2.2	4.1	-12.7	-12.9	30.4*
C[C@H]1CN([C@@H](C)CO)C(=O)c2cc(C3=CCCCC3)cnc2O[C@@H]1CN(C)C(=O)c1ccc2c(c1)OCO2	.	6.5	3.1	-7.8	2.7
O=C(NCCc1ccccc1)[C@@H]1[C@@H](CO)[C@@H]2Cn3c(cccc3=O)[C@H]1N2Cc1ccccn1	.	-8.2	14.1	3.1	-2.3
C[C@@H]1CN([C@H](C)CO)C(=O)c2cc(NC(=O)Nc3ccc(F)cc3)ccc2O[C@@H](C)CCCCO[C@@H]1CN(C)S(=O)(=O)c1cccs1	.	6.5	-8.1	20.8*	-5.1
CC[n+]1c(/C=C/C=C/N(C(C)=O)c2ccccc2)sc2cc(OC)ccc21	-5.0	-3.3	199.4*	-2.8	-64.6
O=C(C1CCCC1)N1CC2(C1)[C@@H](c1ccccc1)[C@@H](CO)N2Cc1ccc(Cl)cc1	.	5.0	0.1	-6.8	2.0
CC1=[N+](C)c2c(ccc3cccnc23)C1(C)C	-43.1	-1.5	159.1*	2.0	28.9*
O=C1N2CCCCC1(c1ccccc1)CCCC2	-1.9	-4.3	0.9	40.0*	0.3
CCC(=O)N1CC2(CN(Cc3ccc(F)cc3)C2)c2c(n(C)c3cc(OC)ccc23)[C@@H]1CO	.	-4.7	-9.5	21.4*	0.4
CCN(C(=O)COC(=O)CNC(=O)c1ccccc1C)C1=CCCCC1	-6.2	23.6*	-0.3	17.2	0.2
C/C=C/c1cccc(-c2nc(C(=O)NC3CCC3)cc3c2[C@@H](CCO)N(S(=O)C(C)(C)C)C3)c1 (some centres not stated)	-10.7	22.4*	0.3	-3.1	4.2
O=C(C[C@H]1C[C@@H]2c3cc(NC(=O)C4CCC4)ccc3O[C@@H]2[C@H](CO)O1)NCc1ccccc1	.	0.1	6.0	22.7*	-0.6
